Consider 15 compounds from PMC12554292 (Drug Design, Development and Therapy, 2025).

Series [1] relates to Huh-7 cells. The series can be described thus: CCK-8 cell viability and IC50 measurement, Huh-7. The series is classed as cell-based, human. The following applies: read-out: IC50 Huh-7. The essentials:
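Huh-7 cells (ATCC) in DMEM or RPMI 1640 with 10% FBS, 37°C, 5% CO2; seeded 3 × 10^3 cells/well and left to adhere overnight. […] CCK-8 added for 1 h, A450 read. Viability as % of control; IC50 from inhibition by nonlinear regression. n > 5; mean ± SE.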

In series [2] the target is MET receptor tyrosine kinase (RTK). The following applies: read-out: IC50 MET receptor tyrosine kinase; cited from earlier work.
The test system of series [3] is Huh-7 cells. The series is described as follows: Autophagy staining assay. The series is classed as cell-based, human. The following applies: 5, 10, 20 μM, 24 h, MDC probe. The essentials:
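Huh-7 cells were seeded at 3 × 10^3 cells/well and exposed to 0, 5, 10 or 20 μM test compound for 24 h. Medium was removed, and cells were stained with monodansylcadaverine for 1 h in the dark at 37°C, then imaged by confocal microscopy. Replicates: 5–6 per group.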

In series [4] the test system is Huh-7 cells. The series is described as follows: DNA damage staining. The series is classed as cell-based, human. The following applies: 5, 10, 20 μM, 24h. The gist of the method:
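Huh-7 cells seeded at 3 × 10^3 cells/well and exposed to test compound at 0, 5, 10 or 20 μM for 24 h. Stained with a DNA damage detection kit (nuclei blue, DNA-damaged cells green), then imaged by fluorescence microscopy. 5–6 replicates per group.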

Series [5] concerns Huh-7 cells. The series is described as follows: Apoptosis assay. The series is classed as cell-based, human. The following applies: 5, 10, 20 μM, 72h.
The test system of series [6] is Huh-7 cells. The series can be described thus: Live and dead cell staining. The series is classed as cell-based, human. The following applies: 5, 10, 20 μM, 24h. The gist of the method:
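Huh-7 cells seeded at 3 × 10^3 cells/well and incubated overnight. Treated with test compound at 0, 5, 10 or 20 μM for 24 h, then stained with Calcein-AM and PI for 1 h in the dark and imaged by fluorescence confocal microscopy. 5–6 replicates per group.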

The test system of series [7] is Huh-7 cells. The series can be described thus: RT-PCR gene expression analysis. The series is classed as cell-based, human. The following applies: 10 μM, 72 h. The gist of the method:
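Huh-7 cells in 12-well plates were treated with 10 μM test compound for 72 h. Total RNA was extracted with TRIzol, and gene expression was measured by SYBR Green real-time PCR using specific primer pairs.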

In a further series the test system is Female KM mice. The series can be described thus: Acute oral toxicity test. The series is classed as in vivo. The following applies: 500 mg/kg, intragastric administration. The gist of the method: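 Female Kunming mice (SPF, 8 weeks), acclimated 7 days with free water on a 12 h light/dark cycle; 6 per group. Test compound at 500 mg/kg given intragastrically in 5% DMSO + 40% PEG300 + 1% Tween 80 + 54% saline; controls received an equal volume of vehicle. Body weight and appearance were followed for 14 days. Heart, liver, spleen, lungs and kidneys were then weighed for organ coefficients and examined by H&E histology.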

The test system of another series is ABHD6. The following applies: cited from earlier work.
For series [8], the system named is Huh-7 cells. The series can be described thus: Western blot protein expression analysis. The series is classed as cell-based, human. The following applies: 10 μM, 72 h. The essentials:
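Huh-7 cells in 12-well plates were treated with 10 μM test compound for 72 h. Whole-cell protein was extracted in RIPA buffer with protease/phosphatase inhibitors and immunoblotted for γH2AX, caspase-3, caspase-9, PARP, cyclin D, cyclin E, LC3 and β-actin. Six replicates per group; mean ± SEM, two-tailed t-test.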
On the technique in general: A western blot detects proteins with antibodies after separation by electrophoresis.

Each structure is given as a SMILES string. Like-named read-outs stand apart in the source and are kept apart here.

Broadly, the IC50 is the midpoint of a concentration-inhibition curve. On to `O=C(Nc1ccc(Cl)cc1)Nc1ccc(-c2cn(Cc3cccc(Cl)c3)nn2)cc1` [Compound 5b, 1-(4-(1-(3-Chlorobenzyl)-1H-1,2,3-Triazol-4-Yl)phenyl)-3-(4-Chlorophenyl)urea], for which, in the series on Huh-7 cells [1] (Homo sapiens, Huh-7, 72 h), the IC50 was over 50 µM.

Consider `O=C(Nc1ccc(-c2cn(Cc3ccc(Cl)cc3)nn2)cc1)Nc1ccccc1Br` [Compound 5d, 1-(2-Bromophenyl)-3-(4-(1-(4-Chlorobenzyl)-1H-1,2,3-Triazol-4-Yl)phenyl)urea], for which, in the series on Huh-7 cells [1] (Homo sapiens, Huh-7, 72 h), the IC50 was over 50 µM.

In the case of `O=c1[nH]cc(F)c(=O)[nH]1` [Compound 5-FU, reference compound], the IC50 in the series on Huh-7 cells [1] (72-hour exposure, CCK-8) was determined as 39 ± 0.56 µM.

On to `O=C(NCCN1CCOCC1)Nc1nc2ccc(Sc3nnc4ccc(-c5ccc(F)cc5)nn34)cc2s1` [II], for which, in series [2], the IC50 was 0.0042 µM.

For `O=C(NCc1cn(Cc2ccc(Br)cc2)nn1)Nc1ccc(Cl)cc1` [Compound 7c, 1-((1-(4-Bromobenzyl)-1H-1,2,3-Triazol-4-Yl)methyl)-3-(4-Chlorophenyl)urea], the 50% inhibitory concentration (IC50) in the series with Huh-7 cells [1] (Homo sapiens, Huh-7, 72 h) is over 50 µM.

On to `O=C(Nc1ccc(Cl)cc1)Nc1cccc(-c2cn(Cc3ccc(Br)cc3)nn2)c1` [Compound 3c, 1-(3-(1-(4-Bromobenzyl)-1H-1,2,3-Triazol-4-Yl)phenyl)-3-(4-Chlorophenyl)urea], for which the “autophagosome in tumor cells” value in the series with Huh-7 cells [3] is given as “increased dramatically”. The DNA damage result in the series with Huh-7 cells [4] was “significantly stimulated DNA damage in a concentration-dependent manner”. Besides, in the series with Huh-7 cells [5], the apoptotic cells result is “dose-dependent increases in apoptotic cells”. The IC50 with Huh-7 cells [1] (Homo sapiens, Huh-7, 72 h) is 10.2 ± 1.32 µM. For the same compound, the “Dead and living cells staining” value in the series with Huh-7 cells [6] is listed as “dead cells were increased significantly in a dose-dependent manner”. In the series with Huh-7 cells [7], the “expression of Keap1 (mRNA)” value is given as “upregulated”; the “expression of oxidative stress genes Nrf2, Gpx4, TNFa (mRNA)” value is recorded as “no significant changes”; the “expressions of p53, p21, H2AX, Bcl2, caspase6, caspase7, ATG5 and ATG7 (mRNA)” value is recorded as “did not influence”. For the same compound, the mortality entry with Female KM mice (14-day observation, female KM mice) was “no mortality”. Further, the “body weight vs vehicle control group” value in the series with Female KM mice (14 days, all time points) is given as “no statistically significant differences”. The “organ coefficient and histopathological assessments of major organs” value with Female KM mice (cardiac, hepatic, splenic, pulmonary, renal tissues) is reported as “no detectable toxicological alterations”.

On to `O=C(NCc1cn(Cc2ccc(Br)cc2)nn1)Nc1ccccc1Br` [Compound 7e, 1-((1-(4-Bromobenzyl)-1H-1,2,3-Triazol-4-Yl)methyl)-3-(2-Bromophenyl)urea], for which, in the series with Huh-7 cells [1] (Homo sapiens, Huh-7, 72 h), the IC50 was over 50 µM.

Regarding `O=C(NCc1cn(Cc2cccc(Cl)c2)nn1)Nc1ccc(Cl)cc1` [Compound 7b, 1-((1-(3-Chlorobenzyl)-1H-1,2,3-Triazol-4-Yl)methyl)-3-(4-Chlorophenyl)urea], the IC50 with Huh-7 cells [1] (Homo sapiens, Huh-7, 72 h) was over 50 µM.

On to `O=C(NCc1cn(Cc2ccc(Cl)cc2)nn1)Nc1ccccc1Br` [Compound 7d, 1-(2-Bromophenyl)-3-((1-(4-Chlorobenzyl)-1H-1,2,3-Triazol-4-Yl)methyl)urea], for which the IC50 in the series on Huh-7 cells [1] (Homo sapiens, Huh-7, 72 h) is over 50 µM.

For `O=C(c1cccc(-c2ccc(-c3cn(C(=O)N4CCCCC4c4ccccc4)nn3)cc2)c1)N1CCCCC1` (stereo not drawn) [KT185], the in vivo selectivity entry with ABHD6 is on record as “exceptional in vivo selectivity”.

As to `O=C(Nc1ccc(Cl)cc1)Nc1ccc(-c2cn(Cc3ccc(Br)cc3)nn2)cc1` [Compound 5c, 1-(4-(1-(4-Bromobenzyl)-1H-1,2,3-Triazol-4-Yl)phenyl)-3-(4-Chlorophenyl)urea], the IC50 with Huh-7 cells [1] (Homo sapiens, Huh-7, 72 h) is over 50 µM.

With `O=C(Nc1cccc(-c2cn(Cc3ccc(Br)cc3)nn2)c1)Nc1ccccc1Br` [Compound 3e, 1-(3-(1-(4-Bromobenzyl)-1H-1,2,3-Triazol-4-Yl)phenyl)-3-(2-Bromophenyl)urea], the “autophagosome in tumor cells” value in the series with Huh-7 cells [3] is given as “increased dramatically”. Moreover, the H2AX protein expression result with Huh-7 cells [8] was “significantly increased”. Further, the DNA damage entry in the series on Huh-7 cells [4] was “significantly stimulated DNA damage in a concentration-dependent manner”. Also, the apoptotic cells result with Huh-7 cells [5] is given as “dose-dependent increases in apoptotic cells”. The IC50 in the series on Huh-7 cells [1] (Homo sapiens, Huh-7, 72 h) was 12.2 ± 1.31 µM. Moreover, in the series on Huh-7 cells [6], the “Dead and living cells staining” value is “dead cells were increased significantly in a dose-dependent manner”. Further, in the series on Huh-7 cells [7], the “DNA damaged genes and autophagy genes (mRNA)” value was “not changed”; the “expression of Bcl2 (mRNA)” value is reported as “increased largely”; the “expression of Gpx4 and TNFa (mRNA)” value was “also increased”.

`O=C(Nc1ccc(-c2cn(Cc3ccc(Br)cc3)nn2)cc1)Nc1ccccc1Br` [Compound 5e, 1-(4-(1-(4-Bromobenzyl)-1H-1,2,3-Triazol-4-Yl)phenyl)-3-(2-Bromophenyl)urea]: in the series with Huh-7 cells [1] (Homo sapiens, Huh-7, 72 h), the IC50 is over 50 µM.

Regarding `O=C(Nc1ccc(Cl)cc1)Nc1ccc(-c2cn(Cc3ccc(Cl)cc3)nn2)cc1` [Compound 5a, 1-(4-(1-(4-Chlorobenzyl)-1H-1,2,3-Triazol-4-Yl)phenyl)-3-(4-Chlorophenyl)urea], the IC50 with Huh-7 cells [1] (Homo sapiens, Huh-7, 72 h) is over 50 µM.

In the case of `O=C(NCc1cn(Cc2ccc(Cl)cc2)nn1)Nc1ccc(Cl)cc1` [Compound 7a, 1-((1-(4-Chlorobenzyl)-1H-1,2,3-Triazol-4-Yl)methyl)-3-(4-Chlorophenyl)urea], the IC50 in the series on Huh-7 cells [1] (Homo sapiens, Huh-7, 72 h) is over 50 µM.
